Reference: ChEMBL document CHEMBL1157144, “Novel 16-membered macrolides modified at C-12 and C-13 positions of midecamycin A1 and miokamycin. Part 1: Synthesis and evaluation of 12,13-carbamate and 12-arylalkylamino-13-hydroxy analogues” (2008)
In brackets after ≈: the same amount, converted by molar mass.

Key:
Format in all cases: functional
Streptococcus pyogenes [1] = assay: Antibacterial activity against ermB-constitutive resistant Streptococcus pyogenes after 20 hrs by agar dilution method
In short: (§1)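 Agar dilution MIC. Streptococcal strains were pre-cultured on blood agar plates. A 5 µl portion of a cell suspension of about 10^6 CFU/ml was inoculated onto Sensitivity disk agar supplemented with 5% horse blood. Plates were incubated at 37 °C for 20 h, then MIC was read.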

Staphylococcus aureus [2] = assay: Antibacterial activity against standard Staphylococcus aureus after 20 hrs by agar dilution method
In short: (§2)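 Agar dilution MIC. The inoculum came from a seed culture in Sensitivity test broth. A 5 µl portion of a cell suspension of about 10^6 CFU/ml was inoculated onto Sensitivity disk agar supplemented with 5% horse blood. Plates were incubated at 37 °C for 20 h, then MIC was read.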

Haemophilus influenzae [3] = assay: Antibacterial activity against susceptible Haemophilus influenzae after 20 hrs by agar dilution method
In short: (§3)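 MIC by agar dilution. Strains grown on blood agar plates for seed culture. About 5 µl of a suspension of roughly 10^6 CFU/ml spotted onto Sensitivity disk agar with 5% horse blood. Plates incubated at 37 °C for 20 h, then MIC read.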

Staphylococcus aureus [4] = assay: Antibacterial activity against ermB-inducible resistant Staphylococcus aureus after 20 hrs by agar dilution method; in short: as §2
Haemophilus influenzae [5] = assay: Antibacterial activity against standard Haemophilus influenzae after 20 hrs by agar dilution method; in short: as §3
Staphylococcus aureus [6] = assay: Antibacterial activity against ermA-constitutive resistant Staphylococcus aureus after 20 hrs by agar dilution method; in short: as §2
Streptococcus pyogenes [7] = assay: Antibacterial activity against mefE efflux-resistant Streptococcus pyogenes after 20 hrs by agar dilution method; in short: as §1
Staphylococcus aureus [8] = assay: Antibacterial activity against ermC-inducible resistant Staphylococcus aureus after 20 hrs by agar dilution method; in short: as §2
Streptococcus pyogenes [9] = assay: Antibacterial activity against standard Streptococcus pyogenes after 20 hrs by agar dilution method; in short: as §3
Streptococcus pneumoniae [10] = assay: Antibacterial activity against susceptible Streptococcus pneumoniae after 20 hrs by agar dilution method; in short: as §3
Streptococcus pneumoniae [11] = assay: Antibacterial activity against ermB-inducible resistant Streptococcus pneumoniae after 20 hrs by agar dilution method; in short: as §1
Moraxella catarrhalis = assay: Antibacterial activity against standard Moraxella catarrhalis after 20 hrs by agar dilution method; in short: as §3
Staphylococcus aureus [12] = assay: Antibacterial activity against susceptible Staphylococcus aureus after 20 hrs by agar dilution method; in short: as §2
Streptococcus pneumoniae [13] = assay: Antibacterial activity against mefE efflux-resistant Streptococcus pneumoniae after 20 hrs by agar dilution method; in short: as §1
Streptococcus pneumoniae [14] = assay: Antibacterial activity against ermB-constitutive resistant Streptococcus pneumoniae after 20 hrs by agar dilution method; in short: as §1

Row | SMILES | MIC (Streptococcus pyogenes [1]) [µg/mL] | MIC (Staphylococcus aureus [2]) [µg/mL] | MIC (Haemophilus influenzae [3]) [µg/mL] | MIC (Staphylococcus aureus [4]) [µg/mL] | MIC (Haemophilus influenzae [5]) [µg/mL] | MIC (Staphylococcus aureus [6]) [µg/mL] | MIC (Streptococcus pyogenes [7]) [µg/mL] | MIC (Staphylococcus aureus [8]) [µg/mL] | MIC (Streptococcus pyogenes [9]) [µg/mL] | MIC (Streptococcus pneumoniae [10]) [µg/mL] | MIC (Streptococcus pneumoniae [11]) [µg/mL] | MIC (Moraxella catarrhalis) [µg/mL] | MIC (Staphylococcus aureus [12]) [µg/mL] | MIC (Streptococcus pneumoniae [13]) [µg/mL] | MIC (Streptococcus pneumoniae [14]) [µg/mL]
1 | CCC(=O)O[C@@H]1CC(=O)O[C@H](C)C[C@H](O)[C@H](N(C)CCCc2cnc3ccccc3c2)/C=C/[C@H](OC(C)=O)[C@H](C)C[C@H](CC=O)[C@H](O[C@@H]2O[C@H](C)[C@@H](O[C@H]3C[C@@](C)(O)[C@@H](OC(=O)CC)[C@H](C)O3)[C@H](N(C)C)[C@H]2O)[C@H]1OC | > 100 | 0.39 (≈ 0.364 µM) | 25 (≈ 23.3 µM) | 0.2 (≈ 0.187 µM) | 3.13 (≈ 2.92 µM) | > 100 | 0.2 (≈ 0.187 µM) | 0.39 (≈ 0.364 µM) | 0.1 (≈ 0.0933 µM) | 0.05 (≈ 0.0466 µM) | 12.5 (≈ 11.7 µM) | 0.78 (≈ 0.727 µM) | 0.39 (≈ 0.364 µM) | 0.1 (≈ 0.0933 µM) | > 100
2 | CCC(=O)O[C@@H]1CC(=O)O[C@H](C)C[C@H](O)[C@H](N(C)CCCc2ccccc2)/C=C/[C@H](OC(C)=O)[C@H](C)C[C@H](CC=O)[C@H](O[C@@H]2O[C@H](C)[C@@H](O)[C@H](N(C)C)[C@H]2O)[C@H]1OC | > 100 | 0.39 (≈ 0.475 µM) | 3.13 (≈ 3.81 µM) | 1.56 (≈ 1.9 µM) | 0.39 (≈ 0.475 µM) | > 100 | 0.78 (≈ 0.95 µM) | 1.56 (≈ 1.9 µM) | 0.39 (≈ 0.475 µM) | 0.2 (≈ 0.244 µM) | > 100 | 0.025 (≈ 0.0305 µM) | 0.78 (≈ 0.95 µM) | 0.39 (≈ 0.475 µM) | > 100
3 | CCC(=O)O[C@@H]1CC(=O)O[C@H](C)C/C=C/C=C/[C@H](OC(C)=O)[C@H](C)C[C@H](CC=O)[C@H](O[C@@H]2O[C@H](C)[C@@H](O[C@H]3C[C@@](C)(OC(C)=O)[C@@H](OC(=O)CC)[C@H](C)O3)[C@H](N(C)C)[C@H]2O)[C@H]1OC [MIOCAMYCIN] | > 100 | 0.2 (≈ 0.223 µM) | 25 (≈ 27.8 µM) | 1.56 (≈ 1.74 µM) | 3.13 (≈ 3.49 µM) | > 100 | 0.2 (≈ 0.223 µM) | 0.78 (≈ 0.869 µM) | 0.1 (≈ 0.111 µM) | 0.1 (≈ 0.111 µM) | 6.25 (≈ 6.96 µM) | 0.78 (≈ 0.869 µM) | 0.78 (≈ 0.869 µM) | 0.2 (≈ 0.223 µM) | > 100
4 | CCC(=O)O[C@@H]1CC(=O)O[C@H](C)C[C@H](O)[C@H](N(C)CCCc2cccc3ccccc23)/C=C/[C@H](OC(C)=O)[C@H](C)C[C@H](CC=O)[C@H](O[C@@H]2O[C@H](C)[C@@H](O)[C@H](N(C)C)[C@H]2O)[C@H]1OC | > 100 | 0.39 (≈ 0.448 µM) | 3.13 (≈ 3.59 µM) | 0.78 (≈ 0.895 µM) | 0.78 (≈ 0.895 µM) | > 100 | 0.39 (≈ 0.448 µM) | 0.78 (≈ 0.895 µM) | 0.1 (≈ 0.115 µM) | 0.025 (≈ 0.0287 µM) | 100 (≈ 115 µM) | 0.025 (≈ 0.0287 µM) | 0.78 (≈ 0.895 µM) | 0.1 (≈ 0.115 µM) | > 100
5 | CCC(=O)O[C@@H]1CC(=O)O[C@H](C)C[C@H](O)[C@H](N(C)CCCc2cccc3ccccc23)/C=C/[C@H](OC(C)=O)[C@H](C)C[C@H](CC=O)[C@H](O[C@@H]2O[C@H](C)[C@@H](O[C@H]3C[C@@](C)(O)[C@@H](OC(=O)CC)[C@H](C)O3)[C@H](N(C)C)[C@H]2O)[C@H]1OC | 50 (≈ 46.7 µM) | 0.39 (≈ 0.364 µM) | 25 (≈ 23.3 µM) | 3.13 (≈ 2.92 µM) | 6.25 (≈ 5.83 µM) | > 100 | 0.2 (≈ 0.187 µM) | 0.78 (≈ 0.728 µM) | 0.1 (≈ 0.0933 µM) | 0.1 (≈ 0.0933 µM) | 6.25 (≈ 5.83 µM) | 0.78 (≈ 0.728 µM) | 0.39 (≈ 0.364 µM) | 0.1 (≈ 0.0933 µM) | 50 (≈ 46.7 µM)
6 | CCC(=O)O[C@@H]1CC(=O)O[C@H](C)C[C@H](O)[C@H](N(C)CCCCCCc2ccccc2)/C=C/[C@H](OC(C)=O)[C@H](C)C[C@H](CC=O)[C@H](O[C@@H]2O[C@H](C)[C@@H](O[C@H]3C[C@@](C)(O)[C@@H](OC(=O)CC)[C@H](C)O3)[C@H](N(C)C)[C@H]2O)[C@H]1OC | 25 (≈ 23.5 µM) | 0.39 (≈ 0.367 µM) | 25 (≈ 23.5 µM) | 0.2 (≈ 0.188 µM) | 6.25 (≈ 5.88 µM) | 100 (≈ 94 µM) | 0.2 (≈ 0.188 µM) | 0.39 (≈ 0.367 µM) | 0.2 (≈ 0.188 µM) | 0.1 (≈ 0.094 µM) | 6.25 (≈ 5.88 µM) | 0.78 (≈ 0.734 µM) | 0.39 (≈ 0.367 µM) | 0.2 (≈ 0.188 µM) | 50 (≈ 47 µM)
